Our source for the IC50, Activity and EC50 values is ChEMBL document CHEMBL4680084, “New β-Lactam Derivatives Modulate Cell Adhesion and Signaling Mediated by RGD-Binding and Leukocyte Integrins” (J Med Chem, 2016).

pEC50, pIC50: −log10 of the molar value. Calls of active or inactive are those of the source. The rule behind the calls is not given here. Some results are limits rather than exact numbers.

The target of data set [1] is T1, Integrin alpha-IIb/beta-3 (Homo sapiens, UniProt P05106+P08514). Put plainly: Inhibition of fibrinogen binding to alpha2bbeta3 isolated from human HEL cells incubated for 1 hr by […] competitive solid-phase binding assay.
In data set [2] the target is T2, Integrin alpha-V/beta-6 (Homo sapiens, UniProt P06756+P18564). In words: Inhibition of fibronectin binding to alphaVbeta6 isolated form human HT-29 cells incubated for 1 hr by […] competitive solid-phase binding assay. The format is tissue-based.
Data set [3] has as its target T3, Integrin alpha-V/beta-3 (Homo sapiens, UniProt P05106+P06756). Put plainly: Agonist activity at alphaVbeta3 in human SK-MEL-24 cells assessed as increase in cell adhesion to fibronectin at 10 ug/ml pre-incubated for 30 mins and further incubated for 1 hr in presence of neutralizing antibody against the alphaV integrin subunit by nitrophenyl-N-acetyl-beta-D-glucosaminide substrate based chromogenic assay. The following applies: dose 10.0 µg/ml, time 90.0 min.

Data set [4] deals with T4, Integrin alpha-V/beta-5 (Homo sapiens, UniProt P06756+P18084). Put plainly: Agonist activity at alphaVbeta5 in human MCF7 cells assessed as increase in cell adhesion to fibrinogen pre-incubated for 30 mins before fibrinogen and further incubated for 1 hr by nitrophenyl-N-acetyl-beta-D-glucosaminide substrate based chromogenic assay. An outline of the steps: (§1)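 Compound or methanol vehicle pre-incubated with cells for 30 min at room temperature. Cells then plated on wells coated overnight at 4 °C with fibronectin 10 µg/mL (SK-MEL-24, K562, HT-29) or fibrinogen 10 µg/mL (MCF7, HEL). Seeding was 50,000 cells/well, or 100000 for HEL. Adhesion ran 1 h at room temperature. Wells washed with 1% BSA/PBS. Adherent cells read by hexosaminidase substrate, absorbance 405 nm. Quadruplicate, at least three repeats.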

For data set [5], the target named is T5, Integrin alpha-5/beta-1 (Homo sapiens, UniProt P05556+P08648). In words: Inhibition of fibronectin binding to alpha5beta1 isolated from human K562 cells incubated for 1 hr by […] competitive solid-phase binding assay. In kind it is tissue-based. An outline of the steps:
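Plates coated overnight at 4 °C in carbonate buffer pH 9.6 with fibronectin 0.5 µg/mL (αvβ3, αvβ6, α5β1), fibrinogen 10 µg/mL (αIIbβ3, αvβ5) or ICAM-1 (αLβ2). Blocked 1 h in buffer containing Ca/Mg/Mn 1 mM each and 1% BSA. Purified integrin (3–10 µg/mL) incubated with compound (10⁻⁴–10⁻¹⁰ M) 1 h at room temperature. Bound integrin detected with primary antibody then AlexaFluor488 secondary, Ex485/Em535. Duplicate, at least three repeats.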

In data set [6] the target is T1, Integrin alpha-IIb/beta-3. Put plainly: Agonist activity at alpha2bbeta3 in human HEL cells assessed as increase in cell adhesion to fibrinogen pre-incubated for 30 mins before fibrinogen and further incubated for 1 hr by nitrophenyl-N-acetyl-beta-D-glucosaminide substrate based chromogenic assay. An outline of the steps: (§2)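 Compound or methanol vehicle pre-incubated with cells for 30 min at room temperature. Cells then plated on wells coated overnight at 4 °C with fibronectin 10 µg/mL (SK-MEL-24, K562, HT-29) or fibrinogen 10 µg/mL (MCF7, HEL). Seeding was 50,000 cells/well, or 100000 for HEL. Adhesion ran 1 h at room temperature. Wells washed with 1% BSA/PBS. Quadruplicate, at least three repeats.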

Data set [7] concerns HEL. Put plainly: Toxicity in human HEL cells assessed as induction of cell necrosis and/or apoptosis incubated for 3 hrs by annexin V-PE and 7-AAD staining based by flow cytometry. An outline of the steps: (§3)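 After 3 h incubation, cells resuspended in complete medium and stained with annexin V-PE/7-AAD reagent for 20 min at room temperature in the dark. Flow cytometry sorted cells into viable, early apoptotic and late apoptotic/necrotic populations.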

In data set [8] the target is T6, Integrin alpha-4/beta-1 (Homo sapiens, UniProt P05556+P13612). Put plainly: Agonist activity at alpha4beta1 in human Jurkat E6.1 cells assessed as increase in cell adhesion to VCAM1 pre-incubated for 30 mins before VCAM1 and further incubated for 30 mins by […]. The format is cell-based. In outline:
(§4)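 Jurkat E6.1 cells labelled with CellTracker green CMFDA (12.5 µM, 30 min, 37 °C), washed, then pre-incubated 30 min at 37 °C with compound or methanol. Plated at 500,000/well on VCAM-1 (α4β1) or ICAM-1 (αLβ2) coated wells (5 µg/mL) for 30 min at 37 °C. Cells lysed in 0.5% Triton X-100; fluorescence read Ex485/Em535. Quadruplicate, at least three repeats.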

The target in data set [9] is T1, Integrin alpha-IIb/beta-3. In words: Antagonist activity at alpha2bbeta3 in human HEL cells assessed as reduction in cell adhesion to fibrinogen pre-incubated for 30 mins before fibrinogen and further incubated for 1 hr by nitrophenyl-N-acetyl-beta-D-glucosaminide substrate based chromogenic assay. In outline:
as §2

The target of data set [10] is T3, Integrin alpha-V/beta-3. Put plainly: Agonist activity at alphaVbeta3 in human SK-MEL-24 cells assessed as increase in cell adhesion to fibronectin at 2 to 10 ug/ml pre-incubated for 30 mins and further incubated for 1 hr by nitrophenyl-N-acetyl-beta-D-glucosaminide substrate based chromogenic assay. The following applies: filed as agonist, dose 2-10 µg/ml, time 90.0 min.

Data set [11] deals with T2, Integrin alpha-V/beta-6. In words: Agonist activity at alphaVbeta6 in human HT-29 cells assessed as increase in cell adhesion to fibronectin pre-incubated for 30 mins before fibronectin and further incubated for 1 hr by nitrophenyl-N-acetyl-beta-D-glucosaminide substrate based chromogenic assay. An outline of the steps:
as §1

Data set [12] deals with SK-MEL-24. Put plainly: Toxicity in human SK-MEL-24 cells assessed as induction of cell necrosis and/or apoptosis incubated for 3 hrs by annexin V-PE and 7-AAD staining based by flow cytometry. The following applies: sk-mel-24, 3 h. An outline of the steps: as §3
In general terms: In flow cytometry, cells or beads pass a laser one at a time.

The target of data set [13] is T3, Integrin alpha-V/beta-3. In words: Agonist activity at alphaVbeta3 in human SK-MEL-24 cells assessed as increase in cell adhesion to fibronectin at 10 ug/ml pre-incubated for 30 mins and further incubated for 1 hr in presence of in presence of integrin antagonist c(-RGDfV) by nitrophenyl-N-acetyl-beta-D-glucosaminide substrate based chromogenic assay. The following applies: dose 10.0 µg/ml, time 90.0 min.

For data set [14], the system named is MCF7. Put plainly: Toxicity in human MCF7 cells assessed as induction of cell necrosis and/or apoptosis incubated for 3 hrs by annexin V-PE and 7-AAD staining based by flow cytometry. The following applies: mcf7, 3 h. An outline of the steps: as §3
For data set [15], the target named is T7, Integrin alpha-L/beta-2 (LFA-1) (Homo sapiens, UniProt P05107+P20701). Put plainly: Antagonist activity at alphaLbeta2 in human Jurkat E6.1 cells assessed as reduction in cell adhesion to ICAM1 pre-incubated for 30 mins before ICAM1 and further incubated for 30 mins by […]. The format is cell-based. In outline: as §4
The target of data set [16] is T6, Integrin alpha-4/beta-1. In words: Antagonist activity at alpha4beta1 in human Jurkat E6.1 cells assessed as reduction in cell adhesion to VCAM1 pre-incubated for 30 mins before VCAM1 and further incubated for 30 mins by […]. The format is cell-based.
Data set [17] has as its target T4, Integrin alpha-V/beta-5. In words: Inhibition of fibrinogen binding to alphaVbeta5 isolated form human mCf7 cells incubated for 1 hr by […] competitive solid-phase binding assay.
In data set [18] the test system is K562. In words: Toxicity in human K562 cells assessed as induction of cell necrosis and/or apoptosis incubated for 3 hrs by annexin V-PE and 7-AAD staining based by flow cytometry. The following applies: k562, 3 h. In outline:
as §3

Data set [19] deals with T6, Integrin alpha-4/beta-1. In words: Inhibition of fibronectin binding to […] isolated from human Jurkat E6.1 cells incubated for 1 hr by scintillation-proximity assay based competitive solid-phase binding assay. The format is tissue-based.
Data set [20] deals with HT-29. In words: Toxicity in human HT-29 cells assessed as induction of cell necrosis and/or apoptosis incubated for 3 hrs by annexin V-PE and 7-AAD staining based by flow cytometry. The following applies: ht-29, 3 h. In outline:
as §3

Data set [21] addresses T3, Integrin alpha-V/beta-3. Put plainly: Inhibition of fibronectin binding to human recombinant alphaVbeta3 expressed in HEK293 cells incubated for 1 hr by […] competitive solid-phase binding assay. The format is cell-based.
The target of data set [22] is T5, Integrin alpha-5/beta-1. In words: Agonist activity at alpha5beta1 in human K562 cells assessed as increase in cell adhesion to fibronectin at 10 ug/ml pre-incubated for 30 mins and further incubated for 1 hr in presence of integrin antagonist c(-RGDfV) by nitrophenyl-N-acetyl-beta-D-glucosaminide substrate based chromogenic assay. The following applies: dose 10.0 µg/ml, time 90.0 min. An outline of the steps: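 Agonist-coated wells (10 µg/mL in methanol). Cells pre-treated 10 min before plating with neutralizing anti-α5, anti-αv or anti-α4 antibody (10 µg/mL), or pre-incubated with c(-RGDfV) (1 µM). K562 plated at 50,000/well and Jurkat E6.1 at 500,000/well. Adhesion quantified as in the standard assay.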

Data set [23] deals with T5, Integrin alpha-5/beta-1. Put plainly: Agonist activity at alpha5beta1 in human K562 cells assessed as increase in cell adhesion to fibronectin pre-incubated for 30 mins and further incubated for 1 hr by nitrophenyl-N-acetyl-beta-D-glucosaminide substrate based chromogenic assay. The following applies: filed as agonist, time 90.0 min. An outline of the steps: as §1
The target of data set [24] is T1, Integrin alpha-IIb/beta-3. In words: Agonist activity at alpha2bbeta3 in human K562 cells assessed as increase in cell adhesion to fibrinogen pre-incubated for 30 mins and further incubated for 1 hr in presence of alpha2bbeta3 antagonist Tirofiban by nitrophenyl-N-acetyl-beta-D-glucosaminide substrate based chromogenic assay. The following applies: filed as agonist, time 90.0 min.

For data set [25], the target named is T3, Integrin alpha-V/beta-3. In words: Agonist activity at alphaVbeta3 in human SK-MEL-24 cells assessed as increase in cell adhesion to fibronectin pre-incubated for 30 mins before fibronectin and further incubated for 1 hr by nitrophenyl-N-acetyl-beta-D-glucosaminide substrate based chromogenic assay. An outline of the steps:
as §1

The target of data set [26] is T5, Integrin alpha-5/beta-1. Put plainly: Agonist activity at alpha5beta1 in human K562 cells assessed as increase in cell adhesion to fibronectin pre-incubated for 30 mins before fibronectin and further incubated for 1 hr by nitrophenyl-N-acetyl-beta-D-glucosaminide substrate based chromogenic assay. In outline:
as §1

The target in data set [27] is T2, Integrin alpha-V/beta-6. Put plainly: Antagonist activity at alphaVbeta6 in human HT-29 cells assessed as reduction in cell adhesion to fibronectin pre-incubated for 30 mins before fibronectin and further incubated for 1 hr by nitrophenyl-N-acetyl-beta-D-glucosaminide substrate based chromogenic assay. An outline of the steps:
as §2

The target of data set [28] is T7, Integrin alpha-L/beta-2 (LFA-1). Put plainly: Agonist activity at alphaLbeta2 in human Jurkat E6.1 cells assessed as increase in cell adhesion to ICAM1 pre-incubated for 30 mins before ICAM1 and further incubated for 30 mins by […]. The format is cell-based. An outline of the steps: as §4
Data set [29] concerns the target T5, Integrin alpha-5/beta-1. In words: Agonist activity at alpha5beta1 in human K562 cells assessed as increase in cell adhesion to fibronectin at 10 ug/ml […] and further incubated for 1 hr in presence of neutralizing antibody against the alpha5 integrin subunit by nitrophenyl-N-acetyl-beta-D-glucosaminide substrate based chromogenic assay. The following applies: dose 10.0 µg/ml, time 90.0 min.

For data set [30], the target named is T6, Integrin alpha-4/beta-1. In words: Antagonist activity at alpha4beta1 in human Jurkat E6.1 cells assessed as reduction in VCAM-1 induced ERK1/2 phosphorylation at 1 to 100 nM by Western blot analysis. In kind it is cell-based. The following applies: filed as antagonist, dose 1-100 nM. In general terms: Immunoblotting shows a protein as a band on a membrane.

Data set [31] addresses T5, Integrin alpha-5/beta-1. In words: Agonist activity at alpha5beta1 in human K562 cells assessed as assessed as increase in ERK1/2 phosphorylation at 1 to 100 nM by Western blot analysis. The format is cell-based. The following applies: filed as agonist, dose 1-100 nM.

A word on the pIC50: it is the negative decadic logarithm of the IC50, by convention in mol/L. As a reminder, the pEC50 is the EC50 on a negative log10 scale, so that one unit is a factor of ten. `NCc1ccc(NC(=O)N2C(=O)CC2CC(=O)O)cc1.O=C(O)C(F)(F)F` (stereo unspecified): the pIC50 in data set [1] was under 6.00; in [2], 7.09; in [5], 8.26; in data set [9], under 5.30; in data set [15] it was 5.62; in [16] it was under 5.30. Also, the values for the pIC50 in [17], in data set [19] and in [21] were 8.42, under 6.00 and 8.25, respectively. The result in data set [3] and in [13] was inactive. The pEC50 in data set [4] is 8.29; in data set [6], under 5.30; in data set [8], under 5.30; in data set [11] it was 6.78. Moreover, the Activity result is “Non-Toxic” in data set [7]; “Dose-dependent effect” in data set [10]; “Non-Toxic” in data set [12]; “Non-Toxic” in data set [14]; “Non-Toxic” in data set [18]; “Non-Toxic” in [20].
Take `Cc1ccccc1NC(=O)N1C(=O)CC1CC(=O)NCCC(=O)O` (stereo unspecified): the outcome in data set [22] and in data set [29] was inactive. Besides, the pIC50 in data set [2] is 7.63; in data set [5], 7.44; in data set [9], under 5.30; in data set [27], 7.35; in [15], under 5.30; in data set [16], 7.76. Further, the pIC50 in data set [17] is 6.20; in data set [19] it was 7.91; in [21] it was 6.94. Besides, the pEC50 in [4] was 6.17; in [6] it was under 5.30; in data set [25], 6.73; in data set [26] it was 7.31; in data set [28] it was under 5.30. Also, the Activity entry in data set [23] is “Dose-dependent effect”; in data set [7], “Non-Toxic”; in data set [12] it was “Non-Toxic”; in [14], “Non-Toxic”; in [18], “Non-Toxic”; in data set [30], “Dose-dependent effect”. Further, the Activity result in [20] is “Non-Toxic”; in [31], “Dose-dependent effect”. Also, in data set [24], the result was Active.
